# From PubChem BioAssay
# Active and inactive are the calls of the source.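 Rule for the calls, unless noted: active = GFP response above 150% of the DMSO level; inconclusive = fewer than 70 events counted for a yeast strain; inactive = the rest.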
# Experiments:
# [1] = RPL19A-GFP modulators, yeast TOR pathway, confirmation, cell-based, S. cerevisiae, flow cytometry, cherry picks, mother/daughter gates (AID 2270;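 active = GFP response below 50% of the DMSO control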); conditions: S. cerevisiae RPL19A-GFP strain, 3 h, at 10 µM, stronger effect = lower value, 100 = same GFP as DMSO wells
# [2] = LAP4-GFP expression modulators in yeast, confirmation, cell-based, cherry picks, flow cytometry, mother/daughter gates (AID 2271;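 active = GFP response above 150% of the DMSO control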;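 note: ratio of sample to DMSO plate mean so 100% equals DMSO level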); conditions: S. cerevisiae LAP4-GFP strain, 3 h, at 10 µM, stronger effect = higher value, 100 means same as DMSO control
# Summary of the method: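 Measured by: GFP by flow cytometry. Test system: GFP-fusion yeast strain. Input: yeast cells seeded at OD600 of 0.2. Timing: 30 °C, 3 h compound incubation, rotating. Buffer or medium: synthetic complete medium for yeast. Benchmarks: DMSO-only negative wells, rapamycin 400 ng/mL positive wells. Compound: 10 µM single dose.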
# [3] = modulators of MEP2-GFP levels in yeast, confirmation, S. cerevisiae, flow cytometry GFP, cherry picks (AID 2272;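 active = GFP response above 150% of the DMSO control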;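 note: ratio of well signal to plate DMSO mean so 100% equals DMSO level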); conditions: S. cerevisiae MEP2-GFP strain, 3 h, at 10 µM, stronger effect = higher value
# [4] = AGP1-GFP expression modulators, hit retest, confirmation, cell-based, flow cytometry, S. cerevisiae, cherry picks (AID 2273);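 note: median GFP channel fluorescence over the whole cell population gate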; conditions: S. cerevisiae AGP1-GFP strain, 3 h, at 10 µM
# [5] = modulators of CIT2-GFP expression in yeast, confirmation, S. cerevisiae, GFP fusion, cherry picks, mother/daughter gates (AID 2274); conditions: S. cerevisiae CIT2-GFP strain, flow cytometry, 3 h, at 10 µM, stronger effect = higher value
# [6] = measured here: daughter cell gate
# [7] = measured here: mother cell gate
# [8] = measured here: daughter cell gate response
# [9] = measured here: mother cell gate response
SMILES,GFP response vs DMSO [1],"GFP response vs DMSO [1, 6] [%]","GFP response vs DMSO [1, 7] [%]",GFP response relative to DMSO [2],"GFP response relative to DMSO [2, 8] [%]","GFP response relative to DMSO [2, 9] [%]",GFP response vs DMSO [3],"GFP response, % of DMSO [4]","GFP response, % of DMSO [5]","GFP response, % of DMSO [5, 6] [%]","GFP response, % of DMSO [5, 7] [%]"
O=C(Oc1oc(-c2ccco2)nc1C=Nc1ccccc1)c1ccco1,104% (inactive),106,102,160% (active),147,175,107% (inactive),91.2% (inactive),104% (inactive),108,101
O=C1c2cccc3cccc(c23)C(=O)N1c1nncs1,103% (inactive),102,103,91.4% (inactive),94.1,92.1,102% (inactive),99.8% (inactive),96.5% (inactive),94.8,99.8
COc1ccc(OC(=O)c2cc(S(=O)(=O)N3CCCC3)ccc2Cl)cc1,97.6% (inactive),96.9,97.2,97.9% (inactive),99.2,97.2,98.3% (inactive),94.3% (inactive),101% (inactive),103,101
COc1cc(/C=C/C(=O)c2c(O)ccc3c(C)cc(=O)oc23)ccc1O,95% (inactive),94.4,95.8,124% (inactive),120,130,98.3% (inactive),92.5% (inactive),96.9% (inactive),101,93.8
CCn1c(=O)c(C(=O)NCc2ccc(OC)c(OC)c2)c(O)c2ccccc21,97.6% (inactive),99.1,99.2,94.1% (inactive),92.8,94,100% (inactive),103% (inactive),105% (inactive),106,106
CCC(=O)Nc1ccc(NC(=O)c2cc3ccccc3o2)cc1,103% (inactive),99.3,104,99.5% (inactive),99.1,98.4,101% (inactive),101% (inactive),97.3% (inactive),95.6,96.8
Cc1ccc(/C=C/C(=O)c2ccccc(=O)c2O)c(C)c1,90.2% (inactive),112,93.5,152% (active),146,158,137% (inactive),84.3% (inactive),103% (inactive),99.2,96.8
COc1ccc(/C=C2\Sc3ccc(C(=O)N4CCc5ccccc5C4)cc3N(C)C2=O)cc1,98.4% (inactive),97.4,99.5,99.2% (inactive),99.2,98.3,102% (inactive),102% (inactive),99.7% (inactive),99.1,98.5
O=S(=O)(c1ccc(Oc2ccc(Br)cc2)cc1)N1CCOCC1,103% (inactive),102,103,86% (inactive),86.4,83.7,97.5% (inactive),90.1% (inactive),95% (inactive),96.4,93.3
Cc1cccc(N2C(=O)c3cccc4c(N(C)CCO)ccc(c34)C2=O)c1,98.8% (inactive),96.9,99,110% (inactive),106,109,103% (inactive),101% (inactive),105% (inactive),105,104
CCOC(=O)c1ccccc1NC(=O)c1c(O)c2ccccc2n(CC)c1=O,95.6% (inactive),96.9,96.2,101% (inactive),102,98.3,102% (inactive),93.7% (inactive),98.3% (inactive),99.1,97.3
Cc1nn(Cc2c(Cl)cccc2Cl)c(C)c1NC(=O)c1sc2ccccc2c1Cl,94.8% (inactive),95.7,95.8,95.3% (inactive),93.6,98.5,99.5% (inactive),108% (inactive),104% (inactive),100,106
COc1cc(NC(=O)c2ccccc2[N+](=O)[O-])ccc1NC(=O)c1cc2ccccc2o1,101% (inactive),99.1,101,97% (inactive),97.5,97.3,103% (inactive),101% (inactive),97.3% (inactive),97.4,95.6
Cn1cnc([N+](=O)[O-])c1S(=O)(=O)c1cccc(Cl)c1,103% (inactive),99.9,100,107% (inactive),104,108,103% (inactive),113% (inactive),118% (inactive),119,113
CCN(c1ccccc1)S(=O)(=O)c1ccc(C(=O)Nc2nnc(COC)o2)cc1,101% (inactive),99.5,102,96.2% (inactive),97.2,98.3,100% (inactive),99.2% (inactive),96.5% (inactive),94.8,98.7
O=Nc1c(O)c2ccccc2c2ccccc12,113% (inactive),109,111,114% (inactive),113,119,111% (inactive),104% (inactive),107% (inactive),106,105
Cc1nn(Cc2ccc([N+](=O)[O-])cc2)c(=O)n1-c1cccc(Cl)c1,96% (inactive),96.6,96.6,96.7% (inactive),97.6,96.1,98.3% (inactive),95.4% (inactive),99.7% (inactive),101,99.7
Cc1cc(C)c(S(=O)(=O)NCC23C=CC(O2)C2C(=O)N(c4ccccc4)C(=O)C23)c(C)c1 (configuration not stated),102% (inactive),103,103,105% (inactive),105,108,102% (inactive),100% (inactive),104% (inactive),101,105
O=C(Nc1nnc(-c2ccccc2Cl)o1)c1ccc(S(=O)(=O)N2CCCCCC2)cc1,100% (inactive),98.6,99.8,97% (inactive),97.5,96.2,101% (inactive),95.1% (inactive),97.3% (inactive),93.8,98.1
Cc1nn(Cc2ccccc2Cl)c(C)c1C(=O)NCc1ccco1,99.3% (inactive),101,98.8,97.7% (inactive),101,98.4,99.3% (inactive),99.3% (inactive),98.6% (inactive),99.3,100
CS(=O)(=O)c1nc(-c2cccs2)cc(C(F)(F)F)n1,93% (inactive),95.2,88.6,176% (active),164,180,143% (inactive),118% (inactive),94.4% (inactive),99.2,89.5
Oc1c(C(Nc2cccc(C(F)(F)F)c2)c2ccncc2)ccc2cccnc12 (configuration not stated),105% (inactive),104,102,135% (inactive),120,136,112% (inactive),94% (inactive),99.3% (inactive),102,94.5
